# Results pooled from the literature.
# Each line is one published result; the experiments were not run side by side.
# Target: Ribosomal protein S6 kinase beta-1 (RPS6KB1, Homo sapiens, UniProt P23443)
SMILES,assay,conditions,measurement,result
CC(C)(C)c1cc(C=C(C#N)C#N)cc(Br)c1O,"enzyme activity, inhibitor",0.5 µM,remaining activity,91.3%
Cn1cncc1[C@@](O)(COc1ccc(C#N)cc1-c1ccc(OC(F)(F)F)cc1)c1ccc(C#N)cc1,"cell-free assay, competition with immobilised ligand",1 µM,remaining binding,94%
C#Cc1n[nH]c2c(-c3cn([C@@H](C)c4ccccc4)c(=O)[nH]c3=O)cc(F)cc12,"enzyme activity, inhibitor",0.1 µM,inhibition,18.6%
Cn1cc(-c2cccc(N3CCc4c(sc5c4CC(C)(C)C5)C3=O)c2CO)cc(Nc2ccncn2)c1=O,"enzyme activity, inhibitor",1 µM,inhibition,5%
N#CC1(c2ccccn2)CCN(Cc2cc(C(=O)O)c(=O)n3ccccc23)CC1,"cell-free assay, competition with immobilised ligand",1 µM,remaining binding,96%
COc1ncccc1-c1cnn2ccc(N3CCN(C(=O)OC(C)C)CC3)nc12,"binding, competition with immobilised ligand",1 µM,remaining binding,100%
C#Cc1n[nH]c2c(-c3cn([C@@H](C)c4ccccn4)c(=O)[nH]c3=O)cc(F)cc12,"enzyme activity, inhibitor",0.1 µM,inhibition,10.2%
O=c1[nH]c2ccccc2n1C1CCN(Cc2ccc(-c3[nH]c4cc5ncnc5cc4nc3-c3ccccc3)cc2)CC1,cell-free assay,0.5 µM,remaining signal,101%
Cn1cc(-c2cc(F)cc(N3CCn4c(cc5c4CCCC5)C3=O)c2CO)cc(Nc2ccc(N3CCN(C4COC4)CC3)cn2)c1=O,"enzyme activity, inhibitor",0.1 µM,inhibition,10%
Cc1nn(C)cc1-c1nc2c(N3CCN(Cc4ccc(Cl)cc4)CC3)c(Cl)cnc2[nH]1,"binding, competition with immobilised ligand",1 µM,remaining binding,92%
COc1cc(Nc2ncc(F)c(Nc3ccc4c(n3)NC(=O)C(C)(C)O4)n2)cc(OC)c1OC,binding,10 µM,inhibition,81%
Nc1ncc(-c2nc(N3CCOCC3)nc(N3CCOCC3)n2)c(C(F)F)n1,"binding, competition with immobilised ligand",10 µM,remaining binding,76%
